For series [1], the system named is dengue virus type 2. Briefly: Inhibition of DENV2 NS2B-NS3 protease assessed as residual activity up to 200 uM using Benzoyl-Nle-Lys-Arg-Arg-AMC as substrate preincubated for 3 mins followed by substrate addition by fluorescence spectrophotometer.
For series [2], the system named is Dengue virus. Briefly: Inhibition of DENV2 NS2B-NS3 protease assessed as residual activity at 16 uM using Benzoyl-Nle-Lys-Arg-Arg-AMC as substrate preincubated for 3 mins followed by substrate addition by fluorescence spectrophotometer.
The test system of series [3] is Dengue virus. Description: Inhibition of DENV2 NS2B-NS3 protease assessed as residual activity at 200 uM using Benzoyl-Nle-Lys-Arg-Arg-AMC as substrate preincubated for 3 mins followed by substrate addition by fluorescence spectrophotometer.
Series [4] concerns Dengue virus. Description: Inhibition of DENV2 NS2B-NS3 protease assessed as residual activity at 20 uM using Benzoyl-Nle-Lys-Arg-Arg-AMC as substrate preincubated for 3 mins followed by substrate addition by fluorescence spectrophotometer.
In series [5] the test system is dengue virus type 2. Briefly: Antiviral activity against DENV2 infected Vero E6 cells assessed as reduction in viral titer after 48 hrs by plaque assay. The class given is functional, Vero C1008. The conditions noted are these: Huh-7, 48 h, in the assay text read “Huh-7” for “Vero E6”. The gist of the method: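 Huh-7 cells (10^4/well) were infected with wild-type DENV-2 at MOI 1. Non-toxic compound concentrations were added 1 h later, and cells were incubated 48 h at 37 °C, in triplicate. Virus yield in the supernatant was titred on Vero E6 cells with 10^-1 to 10^-6 dilutions, 7-day plaque development, formaldehyde fixation and crystal violet staining. Titer reduction was judged against an untreated control.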

Series [6] can be described thus: Cytotoxicity against human HuH7 cells after 48 hrs by cell-titer glo luminescent viability assay. Type of series: cell-based, Huh-7.
The nature of series [7]: Inhibition of DENV2 NS2B-NS3 protease using Benzoyl-Nle-Lys-Arg-Arg-AMC as substrate preincubated for 3 mins followed by substrate addition by fluorescence spectrophotometer. More on the design: species or system Dengue virus. The gist of the method: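 Plasmid-expressed DENV-2 NS2B-NS3 protease was assayed at 37 °C, pH 9.0 (50 mM Tris-HCl, 10 mM NaCl, 20% glycerol, 1 mM CHAPS, 0.04% NaN3). Inhibitor at graded concentrations was preincubated 3 min before 33 µM substrate was added, and fluorescence was read at 356/438 nm. IC50 was derived from remaining activity (vehicle = 100%) versus concentration, as the mean of triplicates.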

The subject of series [8] is dengue virus type 2. Description: Inhibition of DENV2 NS2B-NS3 protease assessed as residual activity at 15 uM using Benzoyl-Nle-Lys-Arg-Arg-AMC as substrate preincubated for 3 mins followed by substrate addition by fluorescence spectrophotometer.

Results on 17 molecules are retold here after ChEMBL document CHEMBL4041495, “Identification of fused bicyclic derivatives of pyrrolidine and imidazolidinone as dengue virus-2 NS2B-NS3 protease inhibitors” (Eur J Med Chem, 2017).

Peptide text beside a SMILES is read from it. * marks the point of attachment. pNA = O=[N+]([O-])c1ccc(N*)cc1

With `O=C1[C@@H]2CCCN2[C@@H](Cc2ccc([N+](=O)[O-])cc2)N1c1ccc([N+](=O)[O-])cc1`, in the series on dengue virus type 2 [1], the Activity was greater than 50%.

Consider `CC(C)c1ccc([C@H]2N(c3ccc([N+](=O)[O-])cc3)C(=O)[C@@H]3CCCN32)cc1`, for which the Activity with dengue virus type 2 [1] is greater than 50%.

On to `C[C@H]1N(c2ccc([N+](=O)[O-])cc2)C(=O)[C@@H]2CCCN21`, for which, in the series on Dengue virus [2], the Activity is 58%.

Take `O=C1[C@@H]2CCCN2[C@@H](c2ccccc2)N1c1ccc([N+](=O)[O-])cc1`: the Activity in the series with Dengue virus [3] is 33%.

Turning to `COc1ccc([C@H]2N(c3ccc([N+](=O)[O-])cc3)C(=O)[C@@H]3CCCN32)cc1`, in the series with dengue virus type 2 [1], the Activity is greater than 50%.

For `O=C1[C@@H]2CCCN2[C@@H](Cc2ccccc2)N1c1ccc([N+](=O)[O-])cc1`, the Activity in the series on Dengue virus [4] worked out at 58%.

On to `O=C1[C@@H]2CCCN2[C@H](c2ccc(Cl)cc2)N1c1ccc([N+](=O)[O-])cc1`, for which the Activity in the series with dengue virus type 2 [1] was greater than 50%.

For the molecule `O=C1[C@@H]2CCCN2CN1c1ccc([N+](=O)[O-])cc1`, the Activity in the series with Dengue virus [2] turned out to be 61%.

As to `O=C1[C@@H]2CCCN2[C@@H](c2ccc(C(F)(F)F)cc2)N1c1ccc([N+](=O)[O-])cc1`, the Activity in the series on dengue virus type 2 [1] was greater than 50%.

As for `CSCC[C@H](N)C(=O)N1CCC[C@H]1C(=O)Nc1ccc([N+](=O)[O-])cc1` (H-Met-Pro-pNA), the 50% effective concentration (EC50) (as a rule, the concentration that produces a half-maximal response) with dengue virus type 2 [5] worked out at 38.7 µM. Further, in series [6], the CC50 – broadly, the concentration giving 50% cytotoxicity – at 48 h is greater than 100 µM. Besides, the concentration for half-maximal inhibition (IC50) – broadly, the concentration that gives 50% inhibition – in series [7] worked out at 1.2 µM.

As for `CC(C)[C@H]1N(c2ccc([N+](=O)[O-])cc2)C(=O)[C@@H]2CCCN21`, the Activity with Dengue virus [2] was 66%.

As to `O=C1[C@@H]2CCCN2[C@H](c2ccc([N+](=O)[O-])cc2)N1c1ccc([N+](=O)[O-])cc1`, the Activity with dengue virus type 2 [1] was greater than 50%.

With `CC[C@H]1N(c2ccc([N+](=O)[O-])cc2)C(=O)[C@@H]2CCCN21`, in the series on Dengue virus [2], the Activity amounted to 40%.

As for `O=C1[C@@H]2CCCN2[C@H](c2ccc(C(F)(F)F)cc2)N1c1ccc([N+](=O)[O-])cc1`, the Activity with dengue virus type 2 [1] was greater than 50%.

For the molecule `O=C1[C@@H]2CCCN2[C@@H](c2cccc([N+](=O)[O-])c2)N1c1ccc([N+](=O)[O-])cc1`, the Activity in the series with dengue virus type 2 [1] is greater than 50%.

`O=C1[C@@H]2CCCN2[C@@H](c2ccc(Cl)cc2)N1c1ccc([N+](=O)[O-])cc1`: the Activity in the series on dengue virus type 2 [1] is greater than 50%.

In the case of `O=C1[C@@H]2CCCN2[C@@H](c2ccc([N+](=O)[O-])cc2)N1c1ccc([N+](=O)[O-])cc1`, the Activity in the series with dengue virus type 2 [8] was 32%. The concentration for a half-maximal effect (EC50) with dengue virus type 2 [5] came to 39.4 µM. The molecule further yielded a 50% cytotoxic concentration (CC50) at 48 h in series [6] greater than 100 µM. Besides, 1.2 µM corresponded to half-maximal inhibition in series [7] (IC50).
